# According to ChEMBL document CHEMBL3297654, “Synthesis, antimicrobial and cytotoxic activities, and structure-activity relationships of gypsogenin derivatives against human cancer cells” (Eur J Med Chem, 2014):
# Calls of active or inactive are those of the source. The calls are words filed in the database; no cut-off is given here.
# Assays:
# [1] = tested on: Enterococcus faecalis; assay: Antimicrobial activity against Enterococcus faecalis ATCC 29212 assessed as zone of inhibition at 10 mg for 24 hrs at 37 degC by disk diffusion test; type: functional; conditions: ATCC 29212, 24 h, read-out: DIZ
# Summary of the method: (§1)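 Agar well diffusion following NCCLS disc susceptibility guidance. Compounds were held as 1000 µg/mL stocks in DMSO. Broth cultures (18–24 h) were adjusted to 0.5 McFarland (1×10^8 cells/mL) and spread on Mueller Hinton agar. A 6 mm well was cut and filled with 30 µL compound. Plates were incubated 24 h at 37 °C, and the inhibition zone diameter was measured in mm.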
# [2] = tested on: Bacillus subtilis; assay: Antimicrobial activity against Bacillus subtilis ATCC 6633 assessed as zone of inhibition at 10 mg by disk diffusion test; type: functional, organism-based
# [3] = tested on: Bacillus cereus; assay: Antimicrobial activity against Bacillus cereus ATCC 11778 assessed as zone of inhibition at 10 mg for 24 hrs at 30 degC by disk diffusion test; type: functional, organism-based
# Summary of the method: (§2)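 Well diffusion on Mueller Hinton agar per NCCLS disc susceptibility tests. DMSO stocks were 1000 µg/mL. Bacterial broth cultures (18–24 h) were adjusted to 0.5 McFarland, about 1×10^8 cells/mL. A 6 mm well received 30 µL compound. Incubation was 24 h at 30 °C, and zone diameters were read in mm. B. thuringiensis was a fecal clinical isolate grown in nutrient broth.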
# [4] = tested on: Proteus vulgaris; assay: Antimicrobial activity against Proteus vulgaris ATCC 33420 assessed as zone of inhibition at 10 mg by disk diffusion test; type: functional, organism-based
# [5] = tested on: Escherichia coli; assay: Antimicrobial activity against Escherichia coli ATCC 25922 assessed as zone of inhibition at 10 mg for 24 hrs at 37 degC by disk diffusion test; type: functional, organism-based
# [6] = tested on: Bacillus thuringiensis; assay: Antimicrobial activity against Bacillus thuringiensis assessed as zone of inhibition at 10 mg for 24 hrs at 30 degC by disk diffusion test; type: functional, organism-based; summary of the method: as §2
# [7] = tested on: Pseudomonas aeruginosa; assay: Antimicrobial activity against Pseudomonas aeruginosa ATCC 35032 assessed as zone of inhibition at 10 mg for 24 hrs at 37 degC by disk diffusion test; type: functional, organism-based; summary of the method: as §1
# [8] = tested on: Klebsiella pneumoniae; assay: Antimicrobial activity against Klebsiella pneumoniae ATCC 13882 assessed as zone of inhibition at 10 mg for 24 hrs at 37 degC by disk diffusion test; type: functional, organism-based; summary of the method: as §1
# [9] = tested on: Micrococcus luteus; assay: Antimicrobial activity against Micrococcus luteus ATCC 9341 assessed as zone of inhibition at 30 mg for 24 hrs at 30 degC by disk diffusion test; type: functional; conditions: ATCC 9341, 24 h, read-out: DIZ
SMILES,zone of inhibition at 10000 µg/disc [1] [mm],diameter of the inhibition zone (DIZ) [2],diameter of the inhibition zone (DIZ) [3],diameter of the inhibition zone (DIZ) [4],diameter of the inhibition zone (DIZ) [5],diameter of the inhibition zone (DIZ) [6],diameter of the inhibition zone (DIZ) [7],diameter of the inhibition zone (DIZ) [8],zone of inhibition at 30000 µg/disc [9] [mm]
CC1(C)S[C@@H]2[C@H](NC(=O)[C@H](N)c3ccccc3)C(=O)N2[C@H]1C(=O)O [AMPICILLIN],14,inactive,inactive,inactive,inactive,inactive,inactive,inactive,
CN(C)[C@@H]1C(O)=C(C(N)=O)C(=O)[C@@]2(O)C(O)=C3C(=O)c4c(O)cccc4[C@@](C)(O)[C@H]3C[C@@H]12 [TETRACYCLINE],,,,,,,,,26
